In ChEMBL document CHEMBL3351496, “Inhibition of the ANT(2")-Ia resistance enzyme and rescue of aminoglycoside antibiotic activity by synthetic α-hydroxytropolones” (Bioorg Med Chem Lett, 2014):
pIC50, pKi: −log10 of the molar value. Calls of active or inactive are those of the source. The rule behind the calls is not given here.

Experiments:
Escherichia coli [1] = test: Inhibition of Escherichia coli W677/JR76.2 2''-O-adenylyltransferase 1a using [14C]ATP at 730 uM by liquid scintillation counting analysis
Escherichia coli [2] = test: Antibacterial activity against Escherichia coli BW25113 expressing 2''-O-adenylyltransferase 1a with aadB gene into pGDP4 vector assessed as cell death at 50 uM; assay type: functional, organism-based
Method in brief: (§1)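 Hyper-permeable E. coli BW25113 made gentamicin-resistant by cloning aadB (ANT(2″)-Ia) into pGDP4. Cells were exposed to serial dilutions of gentamicin crossed with serial dilutions of α-hydroxytropolone in checkerboard format. Growth was scored to give the gentamicin MIC at each inhibitor level and the FICI. Cell survival, as fraction of cells remaining, was scored at the inhibitor-alone concentrations.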

Escherichia coli [3] = test: Antibacterial activity against Escherichia coli BW25113 expressing 2''-O-adenylyltransferase 1a with aadB gene into pGDP4 vector assessed as gentamycin MIC at 12 uM by checkerboard analysis; assay type: functional; method in brief: as §1
Escherichia coli [4] = test: Antibacterial activity against Escherichia coli BW25113 expressing 2''-O-adenylyltransferase 1a with aadB gene into pGDP4 vector by checkerboard analysis in presence of gentamycin; assay type: functional; method in brief: as §1
Escherichia coli [5] = test: Antibacterial activity against Escherichia coli BW25113 expressing 2''-O-adenylyltransferase 1d with aadB gene into pGDP4 vector by checkerboard analysis in presence of gentamycin; assay type: functional
[6] = Inhibition of Escherichia coli BL21 (lambda DE3) 2''-O-adenylyltransferase 1a by EnzChek pyrophosphate assay
Method in brief: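 ANT(2″)-Ia overexpressed in E. coli BL21 (λDE3) and purified. Adenylation of kanamycin B followed by detecting the pyrophosphate by-product in 96-well format. ATP at 25 μM. Duplicate serial dilutions of inhibitor; IC50 taken from the dose curves.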

[7] = Binding affinity to Escherichia coli BL21 (lambda DE3) 2''-O-adenylyltransferase 1a by ATP-competitive inhibition assay
Method in brief: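 Purified ANT(2″)-Ia expressed in E. coli BL21 (λDE3). Pyrophosphate from kanamycin B adenylation detected by coupled pyrophosphate assay. Ki derived from dose curves with carefully maintained ATP and kanamycin B concentrations. Run only on compounds with IC50 < 200 μM.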

Escherichia coli [8] = test: Inhibition of Escherichia coli W677/JR76.2 2''-O-adenylyltransferase 1a using [14C]ATP at 73 uM by liquid scintillation counting analysis
Escherichia coli [9] = test: Inhibition of Escherichia coli W677/JR76.2 2''-O-adenylyltransferase 1a using [14C]ATP at 7.3 uM by liquid scintillation counting analysis
Escherichia coli [10] = test: Antibacterial activity against Escherichia coli BW25113 expressing 2''-O-adenylyltransferase 1a with aadB gene into pGDP4 vector assessed as cell remain at 50 uM; assay type: functional; method in brief: as §1
Escherichia coli [11] = test: Antibacterial activity against wild type Escherichia coli BW25113; assay type: functional, organism-based
Method in brief: (§2)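 Gentamicin alone was serially diluted to find its MIC (μg/mL). This was done against E. coli BW25113 carrying aadB in pGDP4 and against wild-type BW25113 without the plasmid.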

Escherichia coli [12] = test: Antibacterial activity against Escherichia coli BW25113 expressing 2''-O-adenylyltransferase with aadB gene into pGDP4 vector; assay type: functional, organism-based; method in brief: as §2
Escherichia coli [13] = test: Inhibition of Escherichia coli W677/JR76.2 2''-O-adenylyltransferase 1a using [14C]ATP at 55 uM by liquid scintillation counting analysis
Escherichia coli [14] = test: Inhibition of Escherichia coli W677/JR76.2 2''-O-adenylyltransferase 1a using [14C]ATP at 550 uM by liquid scintillation counting analysis
Escherichia coli [15] = test: Inhibition of Escherichia coli W677/JR76.2 2''-O-adenylyltransferase 1a using [14C]ATP at 5.5 uM by liquid scintillation counting analysis

Row | Compound | fractional inhibitory concentration index (FICI) (Escherichia coli [4]) | pIC50 [6] | pKi [7] | other results
1 | CC(C)c1ccc(O)c(=O)c(O)c1 [BETA-THUJAPLICINOL] | 0.375 | 5.18 | 5.19 | inhibition (Escherichia coli [1]): 100%; Activity (Escherichia coli [2]): Active; MIC (Escherichia coli [3]): 8 µg/mL; fractional inhibitory concentration index (FICI) (Escherichia coli [5]): 3; inhibition (Escherichia coli [8]): 76%; inhibition (Escherichia coli [9]): 31%
2 | COCc1cc(O)c(=O)c(O)c(C(=O)OC)c1C(=O)OC |  | < 3.70 |  | 
3 | COC(=O)c1c(C)cc(O)c(=O)c(O)c1C(=O)OC |  | < 3.70 |  | 
4 | Cc1cc(O)c(=O)c(O)cc1-c1ccc([N+](=O)[O-])cc1 | 0.5 | 4.70 | 4.67 | 
5 | COc1cc(C)c(C(C)=O)cc(O)c1=O |  | < 3.70 |  | 
6 | CC(=O)c1cc(O)c(=O)c(O)cc1C | 0.187 | 4.30 | 4.54 | MIC (Escherichia coli [3]): 32 µg/mL; Activity (Escherichia coli [10]): 80%
7 | GENTAMICIN |  |  |  | MIC (Escherichia coli [11]): 0.25 µg/mL; MIC (Escherichia coli [12]): 64 µg/mL
8 | O=c1c(O)ccccc1O |  |  |  | inhibition (Escherichia coli [13]): 78%; inhibition (Escherichia coli [14]): 100%; inhibition (Escherichia coli [15]): 8%
9 | COc1cc(C)c(-c2ccc([N+](=O)[O-])cc2)cc(O)c1=O |  | < 3.70 |  | 
10 | Cc1cc(O)c(=O)c(O)cc1-c1ccc(-c2ccccc2)cc1 |  | < 3.70 |  | 
11 | Cc1cc(O)c(=O)c(O)cc1-c1ccc2ccccc2c1 |  | < 3.70 |  | 
12 | Cc1cc(O)c(=O)c(O)cc1C(=O)c1ccccc1 |  | < 3.70 |  | 
13 | Cc1cc(O)c(=O)c(O)cc1C(=O)C1CCCCC1 |  | < 3.70 |  | 
14 | Cc1cc(O)c(=O)c(O)cc1C(=O)C(C)C | 0.375 | 4.14 | 4.72 | 
15 | Cc1cc(O)c(=O)c(O)cc1-c1ccc(C(F)(F)F)cc1 |  | < 3.70 |  | 
16 | Cc1cc(O)c(=O)c(O)cc1C(=O)CC1CCCCC1 |  | < 3.70 |  | 
17 | Cc1cc(O)c(=O)c(O)cc1-c1ccccc1 | 2 | 3.93 | 4.60 | 
18 | COC(=O)c1c(CCl)cc(O)c(=O)c(O)c1C(=O)OC |  | < 3.70 |  | 
19 | Cc1cc(O)c(=O)c(O)cc1-c1ccc(Cl)cc1 | 2 | 5.00 | 5.16 | 
20 | Cc1cc(O)c(=O)c(O)cc1-c1ccc(Br)cc1 | 1 | 5.10 | 5.24 | 
21 | CCOC(=O)c1cc(O)c(=O)c(O)cc1C |  | < 3.70 |  | 
22 | Cc1cc(O)c(=O)c(O)cc1-c1cccc2ccccc12 |  | < 3.70 |  | 
